This is a sample that favours compounds with a hit; in the whole collection about 1.3% have one here.
LANA DNA inh = inhibitors of KSHV C-LANA binding to DNA, primary screen, biochemical, fluorescence polarization, FAM-LBS DNA, MBP-C-LANA, single point; inhibition, % at 9 µM; 340,000 compounds, 0.078% hits; AID 504423, 2011;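 active = highest replicate inhibition at or above 60% at 9 µM, even if other replicates fall short; inactive = all replicates below 60% inhibition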
Keap1 Nrf2 FP = Keap1-Nrf2 protein-protein interaction inhibitors, primary screen, biochemical, fluorescence polarization, single point; AID 504523, 2011; 340,000 compounds, 0.15% hits; inhibition, % at 9.4 µM; Keap1 Kelch-Nrf2 peptide fluorescence polarization, 1536-well; in the data active = inhibition above about 12%; inconclusive = no clear call, values can overlap the other calls; inactive = below about 7.3%;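 note: human Keap1 Kelch domain with fluorescein labeled Nrf2 9mer peptide probe; higher means more block of Keap1 binding to Nrf2 peptide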
Target sequence (Q14145 whole entry, looked up, the tested form may be a part): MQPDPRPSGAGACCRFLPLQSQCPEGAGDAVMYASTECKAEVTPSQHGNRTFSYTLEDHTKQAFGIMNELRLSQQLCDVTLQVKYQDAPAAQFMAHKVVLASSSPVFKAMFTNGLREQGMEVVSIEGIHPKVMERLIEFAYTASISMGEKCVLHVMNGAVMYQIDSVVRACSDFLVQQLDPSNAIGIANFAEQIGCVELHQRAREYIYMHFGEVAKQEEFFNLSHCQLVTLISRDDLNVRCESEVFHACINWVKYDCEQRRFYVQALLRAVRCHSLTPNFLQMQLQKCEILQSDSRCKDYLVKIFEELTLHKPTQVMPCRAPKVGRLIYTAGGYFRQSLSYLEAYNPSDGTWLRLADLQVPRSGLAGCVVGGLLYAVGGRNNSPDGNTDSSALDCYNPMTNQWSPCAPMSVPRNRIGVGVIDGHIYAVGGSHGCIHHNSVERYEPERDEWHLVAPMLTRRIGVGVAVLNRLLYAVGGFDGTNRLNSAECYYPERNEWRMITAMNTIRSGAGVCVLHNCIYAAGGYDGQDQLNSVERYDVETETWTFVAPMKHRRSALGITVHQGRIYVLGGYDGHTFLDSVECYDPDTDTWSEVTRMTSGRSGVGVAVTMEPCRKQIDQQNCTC
EBV gp42 inh = Epstein-Barr virus gp42 inhibitors, primary screen, biochemical, uHTS, fluorescence polarization | Glycoprotein 42 (Epstein-Barr virus (strain AG876)), Q1HVG2 | Fluorescence polarization binding assay, mP read-out | inhibition, % (tested at 21.74 µM) | 220,000 compounds, 0.42% hits; in the data active = inhibition above about 50%
MEX-5 binding = MEX-5 zinc finger RNA-binding disruptors – biochemical, C. elegans, fluorescence polarization, MLPCN library, primary screen | Zinc finger protein mex-5 (Caenorhabditis elegans), Q9XUB2 | MEX-5/FITC-TCR2 RNA binding; active compounds read low | activity score (negative = inhibition of binding), % at 10 µM | 300,000 compounds, 0.38% hits;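 active = inhibition past about -25% in most replicates, and total fluorescence under double the plate's negative control median, limit read from the data; inconclusive = replicates evenly split on the limit, or fluorescence at least double controls; inactive = too little inhibition in most replicates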
GRK2 inh = compounds blocking aptamer binding on GRK2 – biochemical, human GRK2, bead flow cytometry, HTS, primary screen. Beta-adrenergic receptor kinase 1 (Homo sapiens), P25098. FAM-aptamer displacement from GRK2. inhibition of aptamer binding, % at 10 µM. 330,000 compounds, 0.59% hits. AID 488847, 2010;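 active = inhibition of aptamer binding above 40%, roughly 3 SD of noise, on plates passing a quality check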;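 note: median bead fluorescence of bound FAM aptamer so fluorescent compounds give negative values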
T cell HTS = modulators of CD8 T cell-vesicle binding, primary screen, mouse 2C CD8+ T cells, flow cytometry | 2C CD8+ T cell-vesicle binding; active compounds read low | response (vesicle binding), % at 7 µM | 330,000 compounds, 0.068% hits;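 active = response, share of CD8 T cells binding vesicles, and their 90th percentile fluorescence all below set limits, cut at about 80% in these data, passing the limit was not always enough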;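 note: values below 100% mean blocked vesicle binding to the CD8+ T cells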
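System: murine 2C transgenic CD8+ T lymphocytes; also added: QL9-loaded Drosophila micro-vesicles; times: binding 1.5 h at 37 °C; measured by: flow cytometry, PE anti-B7-1 (FL2) versus Alexa647 anti-CD8 (FL8), PFA-fixed; control set: Peptide-free naked vesicles (low) and QL9 vesicles with 0.7% DMSO vehicle (high)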
Each line names hits and unclear results; the compound was inactive in the other large screens.

COc1ccc2c3c([nH]c2c1)C1CC2C(CC(O)C(OC)C2C(=O)O)CN1CC3 (stereo unspecified)	MEX-5 binding -35
N#C/C(=C\c1sc(N2CCOCC2)nc1-c1ccccc1)C(=O)Nc1cccc2ccccc12	EBV gp42 inh 137 (no result: LANA DNA inh, Keap1 Nrf2 FP, MEX-5 binding, GRK2 inh, T cell HTS)
CC(C)NC(=O)N(C)C[C@H]1Oc2ccc(NS(=O)(=O)c3ccccc3)cc2C(=O)N([C@H](C)CO)C[C@H]1C	T cell HTS 61.8 (no result: EBV gp42 inh, MEX-5 binding)
Cc1ccc(-c2n[nH]c(=S)n2-c2ccccc2)cc1	T cell HTS 81
CN(C)c1ccc2c3c(cccc13)C(=O)N(c1ccccc1)C2=O	EBV gp42 inh 102.0 (no result: LANA DNA inh, Keap1 Nrf2 FP)
COc1cc(/C=N/c2oc(-c3ccccc3)cc2C#N)ccc1O	EBV gp42 inh 57.3, MEX-5 binding inconclusive
O=C(Cn1cc2c(n1)CCCC2)NCc1ccccn1	EBV gp42 inh 53
CCC1CSC(Nc2ccc(C(=O)/C=C/c3ccc(OC)c(OC)c3)cc2)=N1 (stereo unspecified)	GRK2 inh 48.0
Cc1ccc2oc(=O)c(/C=C(\O)c3ccccc3)nc2c1	EBV gp42 inh 59
CCN(CC(=O)Nc1c(F)cccc1F)C(=O)Cc1ccc(S(=O)(=O)N2CCOCC2)s1	none (no result: EBV gp42 inh, MEX-5 binding, GRK2 inh, T cell HTS)
C=CCn1c(C)cc(C(=O)COC(=O)COc2ccccc2C#N)c1C	EBV gp42 inh 90.0
COc1ccc(C(=O)c2nccc3cc(OC)c(OC)cc23)cc1OC	none (no result: EBV gp42 inh, MEX-5 binding)
COc1ccc(-c2c(O)c(C#N)c(-c3ccccc3)n(-c3ccc(OC)cc3)c2=O)cc1	GRK2 inh 97
O=C(Nc1ccccn1)c1cc2cc([N+](=O)[O-])ccc2s1	none
O=C(NCc1ccco1)C1CCN(c2ccc(N3CCOCC3)nn2)CC1	none
CCN(CC)c1ccc2nc3c4ccccc4c(=O)cc-3oc2c1	none (no result: LANA DNA inh, Keap1 Nrf2 FP, EBV gp42 inh)
CC1CCc2c(sc(NC(=O)Cn3nc(C(F)(F)F)c4c3CCCCC4)c2C#N)C1 (stereo unspecified)	T cell HTS 0.0
c1nnc(-c2ccc3c(c2)OCO3)o1	none
O=C(NCCCCNC(=O)C1CCCC1)C1CCCC1	none
CCOC(=O)c1cnc(=O)[nH]c1C	T cell HTS 0.0 (no result: LANA DNA inh, Keap1 Nrf2 FP, EBV gp42 inh)
Cc1cc(C(=O)COC(=O)COc2ccccc2C#N)c(C)n1CC1CCCO1 (stereo unspecified)	none (no result: EBV gp42 inh, MEX-5 binding)
Cc1ccc(/C=C2\SC(=S)N(CCCC(=O)Nc3ccccn3)C2=O)cc1	none
COc1ccc(Cn2c(=O)sc3ccccc32)cc1	none
COC(=O)c1cc(NC(=O)c2cccc(Cl)c2)c(=O)oc1/C=C/Nc1cc(C)cc(C)c1	EBV gp42 inh 156, MEX-5 binding -28 (no result: LANA DNA inh, Keap1 Nrf2 FP)
CCOC(=O)/C(=C/c1ccc(N2CCC(c3ccccc3)=N2)cc1)C(C)=O	EBV gp42 inh 156, MEX-5 binding -33 (no result: GRK2 inh, T cell HTS)
CN(C)S(=O)(=O)c1ccc(C(=O)NCCc2ccco2)cc1	T cell HTS 66 (no result: EBV gp42 inh)
CCC1(c2ccccc2)NC(=O)N(CC#N)C1=O (stereo unspecified)	none
CCC(Oc1ccccc1)C(=O)Nc1ccccn1 (stereo unspecified)	MEX-5 binding -35
CCOC(=O)c1c(NC(NC(C)=O)C(Cl)(Cl)Cl)sc2c1CCCC2 (stereo unspecified)	GRK2 inh 73
O=C(N/N=C1/C(=O)c2cccc3cccc1c23)c1ccc(Cl)cc1	EBV gp42 inh 67.0
O=C(O)c1ccc(-c2ccc(/C=C3\NC(=O)N(Cc4ccc(Cl)cc4)C3=O)o2)cc1Cl	MEX-5 binding -32 (no result: GRK2 inh, T cell HTS)
O=C(O)c1ccc2c3c(cccc13)C(=O)N(c1ccccc1)C2=O	none
NC(=O)c1cc2ccccc2oc1=NCc1ccccc1	none
O=C(N/N=C/c1ccncc1)c1cc(-c2ccc(Br)s2)[nH]n1	none (no result: EBV gp42 inh)
Cc1ccc(N/C=C/C(=O)c2sc(-c3ccccc3)nc2C)cc1	MEX-5 binding -37.6
COc1ccc(Cn2c3ccc(OC)cc3c3nc4ccccc4nc32)cc1	EBV gp42 inh 67, MEX-5 binding -39
CC1CCN(Cc2c(O)ccc3c2O/C(=C\c2ccco2)C3=O)CC1	MEX-5 binding inconclusive
N#CC(=C1N=c2ccccc2=N1)c1c(O)[nH]c2ccccc12	none (no result: LANA DNA inh, Keap1 Nrf2 FP, MEX-5 binding, GRK2 inh, T cell HTS)
CCOC(=O)c1ccc(CC(=O)c2ccc(O)c(O)c2O)o1	MEX-5 binding -26.9 (no result: GRK2 inh, T cell HTS)
O=C(N/N=C/c1cn(Cc2cccc(F)c2)c2ccccc12)c1cc(O)cc(O)c1	GRK2 inh 89 (no result: EBV gp42 inh)
CCC(=O)OC1(C)C(=O)C=C2C=C(CCCC(=O)OC)OC=C2C1=O (stereo unspecified)	MEX-5 binding -31.1 (no result: EBV gp42 inh)
Cc1ccc(CN(C)C(=O)CC2C(=O)NCCN2CC2CCCCC2)cc1 (stereo unspecified)	MEX-5 binding -48
O=C(O)CCCN1C(=O)/C(=C/c2ccc(-c3nc4ccccc4s3)o2)SC1=S	MEX-5 binding -29.3
COc1cccc(/C=C2\SC(=O)N(CCC(=O)NNC(=O)c3ccccc3Cl)C2=O)c1	T cell HTS 10
CCc1ncc(/C=C2\C(=O)Nc3ccccc32)[nH]1	none
COCCCNC(=O)c1ccc(CS(=O)(=O)c2ccccc2C)o1	none (no result: EBV gp42 inh)
COc1ccc(-c2c(C(=O)O)c(-c3ccccc3)cn2C)cc1	none (no result: EBV gp42 inh)
C1CCc2nc3c(nc2C1)CCCC3	none
Cn1cc(/C=C2\SC(=S)N(N3CCOCC3)C2=O)c2ccccc21	none
CC(=O)C1=C(c2ccccc2)N(C(C)=O)n2c(C)nnc2S1	MEX-5 binding -44.6
Cc1cc2ccccn2c1C(=O)c1ccc(N/N=C/c2ccc(C(=O)O)cc2)c([N+](=O)[O-])c1	EBV gp42 inh 65 (no result: MEX-5 binding, GRK2 inh, T cell HTS)
N/C(=N\OC(=O)c1ccc(Cl)cc1)c1ccccn1	none
CC#CC(=O)N1CCC(Oc2cccc(C(=O)NCc3ccccn3)c2)CC1	none (no result: EBV gp42 inh)
CC1C=CC=CC=CC=CC=CC=CC=CC(OC2OC(C)C(O)C(N)C2O)CC2OC(O)(CC(O)CC(O)C(O)CCC(O)CC(O)CC(=O)OC(C)C(C)C1O)CC(O)C2C(=O)O (stereo unspecified)	LANA DNA inh 68 (no result: EBV gp42 inh, MEX-5 binding, GRK2 inh, T cell HTS)
COc1ccc(NC(=O)CN2C(=O)S/C(=C/c3cccn3-c3ccc(C(=O)O)cc3)C2=O)cc1	GRK2 inh 49.0 (no result: EBV gp42 inh, MEX-5 binding)
COc1cc(OC)c(C2=NOC(C(=O)N3CCc4ccccc4C3)C2)cc1Cl (stereo unspecified)	none
CCOC(=O)C(NC(C)=O)C(=O)Nc1ccc(C(C)C)cc1 (stereo unspecified)	none
CCCCC1=CC2=C(c3ccco3)C(=O)C(C)(OC(=O)c3ccc(OC)cc3)C(=O)C2=CN1Cc1ccccc1 (stereo unspecified)	EBV gp42 inh 52
O=C(COc1ccc(Br)cc1)N1CCc2ccccc2C1	none
CC[C@@H](C)[C@H](N)C(=O)NC[C@H]1O[C@@H](n2cnc3c(N)ncnc32)[C@H](O)[C@@H]1O	none (no result: EBV gp42 inh, MEX-5 binding, T cell HTS)
CC1CCN(c2nc3ccccc3nc2C(C#N)C(=O)NC2CCCCC2)CC1 (stereo unspecified)	MEX-5 binding -28.8 (no result: LANA DNA inh, Keap1 Nrf2 FP, EBV gp42 inh)
COc1ccc(NC(=O)C2=CC(c3cccs3)=NS(=O)(=O)N2C)cc1	none (no result: EBV gp42 inh)
